Measured values as given in paper PMC7531564 (mAbs, 2020).

Assays:
human ARG2 = target: T1, human ARG2 (Homo sapiens, UniProt P78540); experiment: Isothermal titration calorimetry with free ARG2; assay type: binding; settings: KD (ITC), free ARG2 20 µM monomer, 25°C
T1 sequence (P78540 23-354): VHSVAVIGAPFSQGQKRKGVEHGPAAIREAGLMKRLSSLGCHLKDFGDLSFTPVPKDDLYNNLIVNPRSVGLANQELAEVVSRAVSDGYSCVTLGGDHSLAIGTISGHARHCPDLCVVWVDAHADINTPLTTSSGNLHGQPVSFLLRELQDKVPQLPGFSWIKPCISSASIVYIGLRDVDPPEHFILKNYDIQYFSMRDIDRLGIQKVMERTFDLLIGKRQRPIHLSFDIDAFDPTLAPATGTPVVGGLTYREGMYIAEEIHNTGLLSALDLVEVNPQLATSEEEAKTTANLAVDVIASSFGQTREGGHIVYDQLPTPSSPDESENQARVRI
In short: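 ITC on a MicroCal VP at 25°C. A 750 µM (0.75 mM) boronic acid arginase-inhibitor ligand was titrated into 20 µM recombinant human ARG2 (monomer concentration). Thermograms were integrated, and isotherms were fitted to a one-site (one-to-one) binding model. Error was taken as a 68.3% confidence interval.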

[1] = target: T2, ARG2-C0021158 Fab complex (Homo sapiens, UniProt P78540); experiment: Isothermal titration calorimetry with ARG2-C0021158 Fab complex; assay type: binding; settings: ARG2 + C0021158 Fab 1:1 mix, 20 µM each
T2 sequence (P78540 23-354): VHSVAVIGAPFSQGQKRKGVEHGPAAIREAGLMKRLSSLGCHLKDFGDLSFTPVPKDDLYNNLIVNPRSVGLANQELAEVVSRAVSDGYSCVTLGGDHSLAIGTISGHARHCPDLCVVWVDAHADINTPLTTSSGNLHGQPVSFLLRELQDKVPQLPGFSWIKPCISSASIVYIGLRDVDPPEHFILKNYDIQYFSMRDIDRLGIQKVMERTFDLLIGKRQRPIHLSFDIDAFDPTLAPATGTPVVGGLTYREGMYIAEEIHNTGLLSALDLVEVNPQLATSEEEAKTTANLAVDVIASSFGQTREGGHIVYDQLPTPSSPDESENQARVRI
In short: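 ITC on a MicroCal VP at 25°C. Recombinant human ARG2 and test Fab were mixed 1:1 at 20 µM each (ARG2 as monomer) and pre-incubated 1 h at 20°C. Boronic acid arginase-inhibitor ligand at 0.50 mM was then titrated in. Isotherms were fitted to a one-site binding model.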

mouse cancer models = settings: cited from earlier work
[2] = system: CD3/CD28 co-stimulated T-cells; experiment: In vitro T-cell proliferation assay; assay type: cell-based, human; settings: ARG2 15 µg/ml; BrdU
In short: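 Human PBMCs were isolated from leukocyte cones by Ficoll gradient, and T cells were enriched by negative selection. 40000 cells/well in RPMI 1640 with 5% human serum albumin were activated with CD3/CD28 (1:40) for 45 min at 37°C, 5% CO2. Antibody titrations in TBS/NaCl were added for 30 min, then recombinant human trimeric ARG2 (15 µg/ml final). Incubation lasted 96 h total, with BrdU added at 78 h and read by ELISA. Data were expressed as % of control, with EC50 from a four-parameter fit.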

mRCC CL-19 cell line = settings: high expressing ARG2 mRCC CL-19 cell line; cited from earlier work
crystal structure = target: the molecule itself; experiment: crystal structure
[3] = target: biotinylated recombinant human ARG2 trimer (human, UniProt P78540, biotin (site not stated))
[4] = target: recombinant human Arginase 2 (ARG2) trimer, residues 23-354, C-terminal His6-tag (human, UniProt P78540); experiment: crystal structure

Cl.N[C@@H](CSCCB(O)O)C(=O)O [BEC, S-(2-Boronoethyl)-L-cysteine hydrochloride]
Kd (human ARG2): ~7 µM | binding to C0021158-bound ARG2 (ITC) [1]: no interaction

C[C@H](N)C(=O)N1C[C@H](CCCB(O)O)[C@](N)(C(=O)O)C1 [CB-1158]
tumor growth (mouse cancer models; mouse cancer models): reduces tumor growth

NC(=NCCC[C@H](N)C(=O)O)NO [NHLA, N^G-hydroxy-L-arginine]
restoration of ARG2-inhibited T-cell proliferation [2]: partially restore

N=C(NO)NCC[C@H](N)C(=O)O [nor-NOHA, N^ω-hydroxy-nor-L-arginine]
cell growth (mRCC CL-19 cell line): significantly suppressed cell growth | anti-tumor effect in vivo (mouse cancer models; in vivo mouse models): anti-tumor effects

B1: recombinant human Arginase 2 (ARG2) trimer, residues 23-354, C-terminal His6-tag (enzyme, UniProt P78540 23-354, looked up)
chain: VHSVAVIGAPFSQGQKRKGVEHGPAAIREAGLMKRLSSLGCHLKDFGDLSFTPVPKDDLYNNLIVNPRSVGLANQELAEVVSRAVSDGYSCVTLGGDHSLAIGTISGHARHCPDLCVVWVDAHADINTPLTTSSGNLHGQPVSFLLRELQDKVPQLPGFSWIKPCISSASIVYIGLRDVDPPEHFILKNYDIQYFSMRDIDRLGIQKVMERTFDLLIGKRQRPIHLSFDIDAFDPTLAPATGTPVVGGLTYREGMYIAEEIHNTGLLSALDLVEVNPQLATSEEEAKTTANLAVDVIASSFGQTREGGHIVYDQLPTPSSPDESENQARVRI
stoichiometry N (crystal structure): 3

B2: C0021177 (antibody, V domains shown)
VH: EVQLLESGGGLVQPGGSLRLSCAASGFTFRYEVAAWVRQAPGKGLEWVSAISGPAPKGYYADSVKGRFTISRDNSKNTLYLQMNSLRAEDTAVYYCARLRADLGLYMDLWGRGTLVTVSS
VL: QSELTQPPTASAAPGQKVTISCSGSSSNIGNHYVSWYQQLPGTAPKLLIYDTTVLSSGIPDRFSGSKSGTSATLGITGLQTGDEADYYCGTWDELTSNLVFGGGTKLTVL
Kd [3]: 0.000173 µM

B3: C0021158 Fab (Fab, V domains shown)
VH: EVQLLESGGGLVQPGGSLRLSCAASGFTFRYEVAAWVRQAPGKGLEWVSAISGPIPKGYYADSVKGRFTISRDNSKNTLYLQMNSLRAEDTAVYYCARLRADLGLYMDLWGRGTLVTVSS
VL: QSVLTQPPSVSAAPGQKVTISCSGSSSNIGNHYVSWYQQLPGTAPKLLIYDNSERTAGVPDRFSGSKSGTSATLGITGLQTGDEADYYCGTWDELTSNLVFGGGTKLTVL
stoichiometry N [4]: 3 Fab per ARG2 trimer
